Results reported in ChEMBL document CHEMBL4251645, “Synthesis of C3-Neoglycosides of digoxigenin and their anticancer activities” (2018).
The source made the active and inactive calls. The calls are words filed in the database; no cut-off is given here.

How the values were obtained:
NCI-H460 [1] = assay: Induction of Nur77 protein expression in human NCI-H460 cells at 20 nM after 3 hrs by Western blot assay; format: functional, cell-based
Summary of the method: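 NIH-H460 cells exposed to 20 nM glycoside for 3 h and lysed. Equal lysate amounts run on 8% SDS-PAGE and blotted to PVDF, then blocked in 5% milk/TBST for 1 h. Anti-Nur77 (1:1000) applied overnight at 4 °C, secondary antibody for 1 h, ECL detection. β-actin (1:10000) reprobe served as loading control.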

NCI-H460 [2] = assay: Cytotoxicity against human NCI-H460 cells assessed as reduction in cell viability at 50 nM after 48 hrs by MTT assay; format: functional, cell-based
Summary of the method: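 NIH-H460 cells (ATCC; RPMI 1640, 10% FBS, L-glutamine, penicillin/streptomycin) seeded at 3 × 10^3/well, then given medium with 50 nM glycoside for 48 h. MTT ([…]) added for 4 h at 37 °C, formazan dissolved in DMSO, absorbance at 560 nm.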

[3] = molecular target: Nuclear receptor subfamily 4immunitygroup A member 1 (Homo sapiens) (UniProt P22736); assay: Induction of Nur77 protein translocation from nucleus to cytoplasm in human NCI-H460 cells at 20 nM after 9 hrs by DAPI staining based immunofluorescence microscopic method; format: cell-based
Summary of the method: (§1)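 NIH-H460 cells given 20 nM glycoside for 3, 6 and 9 h. Cells permeabilized with 0.1% Triton X-100 for 15 min and blocked in 1% BSA for 30 min. Anti-Nur77 applied at 37 °C for 1 h, then Cy3 anti-rabbit IgG for 30 min at room temperature. DAPI stained nuclei; confocal imaging scored Nur77 nuclear versus cytoplasmic location.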

[4] = molecular target: Nuclear receptor subfamily 4immunitygroup A member 1 (Homo sapiens) (UniProt P22736); assay: Induction of Nur77 protein translocation from nucleus to cytoplasm in human NCI-H460 cells at 20 nM by DAPI staining based immunofluorescence microscopic method; format: cell-based; settings: TDE = time-dependent effect; summary of the method: as §1
NCI-H460 [5] = assay: Induction of apoptosis in human NCI-H460 cells assessed as live cells at 20 nM after 12 hrs by Annexin V-FITC/propidium iodide staining based flow cytometry (reference value: 91.81%); format: functional
Summary of the method: (§2)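 NIH-H460 cells seeded at 1 × 10^5/well and given 20 nM glycoside for 12 h. Cells trypsinized, spun at 1,500 rpm for 5 min and resuspended in Annexin V binding buffer. Annexin V-FITC stain for 15 min, then propidium iodide for 5 min. Populations quantified by FACS Calibur flow cytometry.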

NCI-H460 [6] = assay: Induction of apoptosis in human NCI-H460 cells assessed as early apoptotic cells at 20 nM after 12 hrs by Annexin V-FITC/propidium iodide staining based flow cytometry (reference value: 4.72%); format: functional; summary of the method: as §2
NCI-H460 [7] = assay: Induction of apoptosis in human NCI-H460 cells assessed as late apoptotic cells at 20 nM after 12 hrs by Annexin V-FITC/propidium iodide staining based flow cytometry (reference value: 2.54%); format: functional; summary of the method: as §2
NCI-H460 [8] = assay: Induction of apoptosis in human NCI-H460 cells assessed as necrotic cells at 20 nM after 12 hrs by Annexin V-FITC/propidium iodide staining based flow cytometry (reference value: 0.93%); format: functional; summary of the method: as §2
NCI-H460 [9] = assay: Induction of apoptosis in human NCI-H460 cells assessed as live cells after 12 hrs by Annexin V-FITC/propidium iodide staining based flow cytometry (reference value: 91.81%); format: functional
NCI-H460 [10] = assay: Induction of apoptosis in human NCI-H460 cells assessed as early apoptotic cells after 12 hrs by Annexin V-FITC/propidium iodide staining based flow cytometry (reference value: 4.72%); format: functional
NCI-H460 [11] = assay: Induction of apoptosis in human NCI-H460 cells assessed as late apoptotic cells after 12 hrs by Annexin V-FITC/propidium iodide staining based flow cytometry (reference value: 2.54%); format: functional
NCI-H460 [12] = assay: Induction of apoptosis in human NCI-H460 cells assessed as necrotic cells after 12 hrs by Annexin V-FITC/propidium iodide staining based flow cytometry (reference value: 0.93%); format: functional

Sequence of Nuclear receptor subfamily 4immunitygroup A member 1 (Homo sapiens) (P22736 whole entry): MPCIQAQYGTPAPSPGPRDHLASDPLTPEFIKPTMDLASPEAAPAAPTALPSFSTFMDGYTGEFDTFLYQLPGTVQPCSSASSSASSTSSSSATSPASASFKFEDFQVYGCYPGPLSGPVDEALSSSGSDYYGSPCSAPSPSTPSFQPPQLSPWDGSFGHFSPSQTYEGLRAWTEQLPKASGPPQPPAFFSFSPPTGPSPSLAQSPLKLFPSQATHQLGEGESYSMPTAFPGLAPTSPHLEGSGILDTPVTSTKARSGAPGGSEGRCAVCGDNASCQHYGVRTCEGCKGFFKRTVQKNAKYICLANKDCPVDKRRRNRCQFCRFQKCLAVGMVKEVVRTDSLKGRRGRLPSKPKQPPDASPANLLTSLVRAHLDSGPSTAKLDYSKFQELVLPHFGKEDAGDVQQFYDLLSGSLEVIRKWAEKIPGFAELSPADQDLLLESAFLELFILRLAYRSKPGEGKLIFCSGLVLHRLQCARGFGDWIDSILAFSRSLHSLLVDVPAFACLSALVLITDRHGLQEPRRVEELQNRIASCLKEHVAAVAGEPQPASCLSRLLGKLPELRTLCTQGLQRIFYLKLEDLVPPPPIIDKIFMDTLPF

C[C@]12CC[C@@H](O)C[C@H]1CC[C@@H]1[C@@H]2C[C@@H](O)[C@]2(C)[C@@H](C3=CC(=O)OC3)CC[C@]12O
Activity (NCI-H460 [1]): Active

C[C@@H]1OC(O[C@H]2CC[C@@]3(C)[C@H](CC[C@@H]4[C@@H]3C[C@@H](O)[C@]3(C)[C@@H](C5=CC(=O)OC5)CC[C@]43O)C2)[C@H](O)[C@H](O)[C@H]1O (stereo not given in full)
Activity (NCI-H460 [2]): Active
Activity (NCI-H460 [1]): Active
Activity [3]: Active
Activity [4]: Tde
Activity (NCI-H460 [5]): 83.59%
Activity (NCI-H460 [6]): 9.35%
Activity (NCI-H460 [7]): 5.5%
Activity (NCI-H460 [8]): 1.55%

C[C@]12CC[C@H](OC3O[C@H](CO)[C@@H](O[C@@H]4O[C@H](CO)[C@H](O)[C@H](O)[C@H]4O)[C@H](O)[C@H]3O)C[C@H]1CC[C@@H]1[C@@H]2C[C@@H](O)[C@]2(C)[C@@H](C3=CC(=O)OC3)CC[C@]12O (stereo not given in full)
Activity (NCI-H460 [1]): Active

C[C@H]1O[C@@H](O[C@H]2[C@@H](O)C[C@H](O[C@H]3[C@@H](O)C[C@H](O[C@H]4CC[C@@]5(C)[C@H](CC[C@@H]6[C@@H]5C[C@@H](O)[C@]5(C)[C@@H](C7=CC(=O)OC7)CC[C@]65O)C4)O[C@@H]3C)O[C@@H]2C)C[C@H](O)[C@@H]1O [DIGOXIN]
Activity (NCI-H460 [9]): 90.71%
Activity (NCI-H460 [10]): 4.06%
Activity (NCI-H460 [11]): 4.64%
Activity (NCI-H460 [12]): 0.6%

C[C@@H]1OC(O[C@H]2CC[C@@]3(C)[C@H](CC[C@@H]4[C@@H]3C[C@@H](O)[C@]3(C)[C@@H](C5=CC(=O)OC5)CC[C@]43O)C2)[C@@H](O)[C@H](O)[C@@H]1O (stereo not given in full)
Activity (NCI-H460 [2]): Active
Activity (NCI-H460 [1]): Active
Activity [3]: Active
Activity [4]: Tde
Activity (NCI-H460 [5]): 61.75%
Activity (NCI-H460 [6]): 25.02%
Activity (NCI-H460 [7]): 9.01%
Activity (NCI-H460 [8]): 4.21%

C[C@H]1O[C@@H](O[C@H]2[C@@H](O)CC(O[C@H]3CC[C@@]4(C)[C@H](CC[C@@H]5[C@@H]4C[C@@H](O)[C@]4(C)[C@@H](C6=CC(=O)OC6)CC[C@]54O)C3)O[C@@H]2C)C[C@H](O)[C@@H]1O (stereo not given in full)
Activity (NCI-H460 [1]): Active

C[C@]12CC[C@H](OC3O[C@H](CO)[C@@H](O[C@@H]4O[C@H](CO)[C@@H](O)[C@H](O)[C@H]4O)[C@H](O)[C@H]3O)C[C@H]1CC[C@@H]1[C@@H]2C[C@@H](O)[C@]2(C)[C@@H](C3=CC(=O)OC3)CC[C@]12O (stereo not given in full)
Activity (NCI-H460 [1]): Active

C[C@]12CC[C@@H](OC3O[C@H](CO)[C@@H](O)[C@H](O)[C@@H]3O)C[C@H]1CC[C@@H]1[C@@H]2C[C@@H](O)[C@]2(C)[C@@H](C3=CC(=O)OC3)CC[C@]12O (stereo not given in full)
Activity (NCI-H460 [1]): Active

C[C@]12CC[C@H](OC3OC[C@@H](O)[C@@H](O)[C@H]3O)C[C@H]1CC[C@@H]1[C@@H]2C[C@@H](O)[C@]2(C)[C@@H](C3=CC(=O)OC3)CC[C@]12O (stereo not given in full)
Activity (NCI-H460 [2]): Active
Activity (NCI-H460 [1]): Active
Activity [3]: Active
Activity [4]: Tde
Activity (NCI-H460 [5]): 83.97%
Activity (NCI-H460 [6]): 10.21%
Activity (NCI-H460 [7]): 4.58%
Activity (NCI-H460 [8]): 1.24%

C[C@]12CC[C@H](OC3O[C@H](CO)[C@@H](O)[C@H](O)[C@H]3O)C[C@H]1CC[C@@H]1[C@@H]2C[C@@H](O)[C@]2(C)[C@@H](C3=CC(=O)OC3)CC[C@]12O (stereo not given in full)
Activity (NCI-H460 [2]): Active

C[C@]12CC[C@H](OC3O[C@H](CO)[C@H](O)[C@H](O)[C@H]3O)C[C@H]1CC[C@@H]1[C@@H]2C[C@@H](O)[C@]2(C)[C@@H](C3=CC(=O)OC3)CC[C@]12O (stereo not given in full)
Activity (NCI-H460 [1]): Active
